Results reported in ChEMBL document CHEMBL3091378, “Design, synthesis and biological evaluation of α-substituted isonipecotic acid benzothiazole analogues as potent bacterial type II topoisomerase inhibitors” (Bioorg Med Chem Lett, 2013).
≈ marks a conversion by molar mass, not a printed value. Calls of active or inactive are those of the source. No cut-off for these calls is given here.

Legend:
Haemophilus influenzae = assay: Antibacterial activity against Haemophilus influenzae ATCC 49247 assessed as growth inhibition after 16 to 20 hrs by broth microdilution method; format: functional
How it was run: (§1)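 Broth microdilution susceptibility testing following the CLSI M7-A7 standard; MIC determined.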

DNA gyrase = DNA gyrase (Staphylococcus aureus, UniProt P0A0K8+P20831); assay: Inhibition of Staphylococcus aureus DNA gyrase ATPase subunit GyrA2/GyrB2 after 60 mins by malachite green staining assay; format: protein-complex assay
How it was run: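 S. aureus gyrase A2B2, 10 nM, with 0.08 mg/mL DNA in 40 mM HEPES pH 7.6, 10 mM Mg acetate, 0.5 M K glutamate, 0.01 mg/mL BSA, 2 mM DTT, 5% DMSO. Reaction started with 1 mM ATP and run 60 min at 30 °C. Malachite green absorbance read at 600 nm. IC50 derived using no-compound and no-enzyme controls.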

Staphylococcus aureus [1] = assay: Antibacterial activity against Staphylococcus aureus ATCC 29213 assessed as growth inhibition after 16 to 20 hrs by broth microdilution method; format: functional; how it was run: as §1
Streptococcus pyogenes = assay: Antibacterial activity against Streptococcus pyogenes ATCC 51339 assessed as growth inhibition after 16 to 20 hrs by broth microdilution method; format: functional; how it was run: as §1
[2] = Solubility of the compound in PBS at pH 7.4 after 24 hrs by turbidimetric analysis; format: physicochemical
How it was run: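 Doubling dilutions in DMSO diluted 20-fold into 100 mM PBS pH 7.4, equilibrated 24 h at room temperature, absorbance read at 620 nm. Value is the highest concentration with no measurable precipitate.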

[3] = Intrinsic clearance in mouse liver microsomes at 10 uM by LC-MS analysis; format: ADME, Microsome; conditions: read-out: CLH
How it was run: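 Compound at 10 μM, duplicate, 0.1% DMSO, with mouse liver microsomes at 1 mg/mL protein. Started with 1 mM NADPH and stopped at 0, 10, 30 and 60 min. Acetonitrile extracts analysed by LCMS. T1/2 taken from the slope of peak area over time, then converted to intrinsic clearance.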

Enterococcus faecalis = assay: Antibacterial activity against Enterococcus faecalis ATCC 29212 assessed as growth inhibition after 16 to 20 hrs by broth microdilution method; format: functional; how it was run: as §1
Staphylococcus aureus [4] = assay: Antibacterial activity against Staphylococcus aureus ATCC 29213 assessed as spontaneous mutant measuring frequency of resistance at 4 to 8 fold MIC relative to control; format: functional, organism-based
[5] = Plasma protein binding in rat; format: ADME, cell-free; conditions: read-out: PPB (converted)
[6] = Cmax in mouse at 3 mg/kg, po; format: ADME, organism-based; set-up: dose 3 mg/kg, route oral; conditions: in vivo
How it was run: (§2)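 Single 3 mg/kg dose given as an IV bolus by tail vein or by oral gavage, dose volume 5 mL/kg. Rats were bled by jugular vein catheter. Anaesthetised mice were bled from the retro-orbital plexus. Plasma was extracted into methanol and drug measured by LC/MS/MS. Cmax (oral), AUC and clearance (IV) and bioavailability were calculated from plasma concentrations.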

[7] = AUC in mouse at 3 mg/kg, iv; format: ADME, organism-based; set-up: dose 3 mg/kg, route intravenous; conditions: plasma; how it was run: as §2
Topoisomerase IV = Topoisomerase IV (Staphylococcus aureus, UniProt P0C1S7+P0C1U9); assay: Inhibition of Staphylococcus aureus DNA topoisomerase 4 subunit ParC2/ParE2 after 60 mins by malachite green staining assay; format: protein-complex assay
How it was run: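 S. aureus topo IV C2E2, 25 nM, with 0.01 mg/mL DNA in 50 mM Tris-HCl pH 7.5, 5 mM MgCl2, 0.35 M K glutamate, 0.05 mg/mL BSA, 5 mM DTT, 1% DMSO. ATP added at 1 mM to start, then 30 °C for 60 min. Malachite green read at 600 nm. IC50 calculated relative to no-compound and no-enzyme controls.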

[8] = Clearance in mouse at 3 mg/kg, iv; format: ADME, organism-based; set-up: dose 3 mg/kg, route intravenous; conditions: in vivo; how it was run: as §2
[9] = Oral bioavailability in mouse at 3 mg/kg; format: ADME, organism-based; conditions: in vivo; how it was run: as §2
[10] = Inhibition of Escherichia coli DNA gyrase ATPase subunit A2B2 after 60 mins by malachite green staining assay
How it was run: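 E. coli gyrase A2B2, 10 nM, with 0.08 mg/mL DNA in 35 mM Tris pH 7.5, 24 mM KCl, 2 mM MgCl2, 6.5% glycerol, 0.1 mg/mL BSA, 2 mM DTT, 5% DMSO. Started with 1 mM ATP, 30 °C for 60 min. Phosphate read with malachite green at 600 nm after 5 min. IC50 taken against no-compound and no-enzyme controls.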

[11] = Clearance in rat at 3 mg/kg, iv; format: ADME, organism-based; set-up: dose 3 mg/kg, route intravenous; conditions: in vivo; how it was run: as §2
[12] = Cmax in rat at 3 mg/kg, po; format: ADME, organism-based; set-up: dose 3 mg/kg, route oral; conditions: in vivo; how it was run: as §2
[13] = AUC in rat at 3 mg/kg, iv; format: ADME, organism-based; set-up: dose 3 mg/kg, route intravenous; conditions: plasma; how it was run: as §2
[14] = Oral bioavailability in rat at 3 mg/kg; format: ADME, organism-based; conditions: in vivo; how it was run: as §2

SMILES | MIC (Haemophilus influenzae) [µg/mL] | IC50 (DNA gyrase) [nM] | MIC (Staphylococcus aureus [1]) [µg/mL] | MIC (Streptococcus pyogenes) [µg/mL] | solubility kinetic at 24 h [2] [µg/mL] | CLint scaled at 10 µM [3] [mL/min/kg] | MIC (Enterococcus faecalis) [µg/mL] | Cmax [6] [ng/mL] | AUC [7] [ng·h/mL] | clearance [8] [mL/min/kg] | bioavailability [9] [%] | IC50 [10] [µg/mL] | clearance [11] [mL/min/kg] | Cmax [12] [ng/mL] | AUC [13] [ng·h/mL] | bioavailability [14] [%] | Activity (Staphylococcus aureus [4]) | fraction unbound [5] | IC50 (Topoisomerase IV) [nM]
CCNC(=O)Nc1nc2cc(-c3cnc(N4CCC(C(=O)O)(C(F)(F)F)CC4)nc3)cc(-c3ccccn3)c2s1 | 16 (≈ 28 µM) | 28 | 2 (≈ 3.5 µM) | 0.25 (≈ 0.437 µM) | > 800 |  | 0.25 (≈ 0.437 µM) |  |  |  |  |  |  |  |  |  |  |  | 
CCNC(=O)Nc1nc2cc(-c3cnc(N4CCC(C(=O)O)CC4)nc3)cc(-c3ccccn3)c2s1 | 2 (≈ 3.97 µM) | 19.9 | 0.12 (≈ 0.238 µM) | 0.03 (≈ 0.0596 µM) | > 800 | < 5.8 | 0.015 (≈ 0.0298 µM) | 70 | 900 | 55 | 8 |  |  |  |  |  | inactive | 0.007 | 23.8
CCNC(=O)Nc1nc2cc(-c3cnc(N4CCC(C(=O)O)(c5ccccc5)CC4)nc3)cc(-c3ccccn3)c2s1 | > 16 |  | 0.5 (≈ 0.863 µM) | 0.5 (≈ 0.863 µM) | 12.5 (≈ 21.6 µM) | < 5.8 | 0.06 (≈ 0.104 µM) |  |  |  |  | 0.013 (≈ 0.0224 µM) |  |  |  |  |  |  | 
CCNC(=O)Nc1nc2cc(-c3cccnc3)cc(-c3ccccn3)c2s1 |  | 37.3 |  |  | 6.25 (≈ 16.6 µM) |  | 0.12 (≈ 0.32 µM) |  |  |  |  |  |  |  |  |  |  |  | 
CCNC(=O)Nc1nc2cc(-c3cnc(N4CCC(C)(C(=O)O)CC4)nc3)cc(-c3ccccn3)c2s1 | 2 (≈ 3.86 µM) | 15.5 | 0.12 (≈ 0.232 µM) | 0.06 (≈ 0.116 µM) | > 800 | < 5.8 | 0.015 (≈ 0.029 µM) |  |  |  |  |  | 2.8 | 1800 |  |  | inactive | 0.007 | 15.5
CCNC(=O)Nc1nc2cc(-c3nc(N4CCC(C)(C(=O)O)CC4)ns3)cc(-c3ccccn3)c2s1 | > 16 | 107 | 1 (≈ 1.91 µM) | 1 (≈ 1.91 µM) |  |  |  |  |  |  |  |  |  |  |  |  |  |  | 
CCNC(=O)Nc1nc2cc(-c3ccc(C(=O)O)nc3)cc(-c3ccccn3)c2s1 |  | 2.38 |  |  | 50 (≈ 119 µM) |  | 0.12 (≈ 0.286 µM) |  |  |  |  |  |  |  |  |  |  |  | 
CCNC(=O)Nc1nc2cc(-c3cnc(N4CCC(N)(C(=O)O)CC4)nc3)cc(-c3ccccn3)c2s1 | > 16 |  | > 16 | 4 (≈ 7.71 µM) | 25 (≈ 48.2 µM) |  | > 16 |  |  |  |  | 0.025 (≈ 0.0482 µM) |  |  |  |  |  |  | 
CCNC(=O)Nc1nc2cc(-c3cnc(N4CCC(O)(C(=O)O)CC4)nc3)cc(-c3ccccn3)c2s1 | 8 (≈ 15.4 µM) |  | 8 (≈ 15.4 µM) | 0.12 (≈ 0.231 µM) | 100 (≈ 192 µM) |  | 0.5 (≈ 0.962 µM) |  |  |  |  | 0.003 (≈ 0.00577 µM) |  |  |  |  |  |  | 
CCNC(=O)Nc1nc2cc(-c3cnc(N4CCC(C(=O)O)(S(C)(=O)=O)CC4)nc3)cc(-c3ccccn3)c2s1 | > 16 |  | > 16 | 4 (≈ 6.88 µM) | > 800 |  | 4 (≈ 6.88 µM) |  |  |  |  | 0.015 (≈ 0.0258 µM) |  |  |  |  |  |  | 
CCNC(=O)Nc1nc2cc(-c3cnc(N4CCCCC4(C)C(=O)O)nc3)cc(-c3ccccn3)c2s1 (stereo not drawn) | 8 (≈ 15.5 µM) |  | 0.5 (≈ 0.966 µM) | 0.5 (≈ 0.966 µM) | 6.25 (≈ 12.1 µM) |  | 0.5 (≈ 0.966 µM) |  |  |  |  | 0.007 (≈ 0.0135 µM) |  |  |  |  |  |  | 

Continued by falling MIC (Haemophilus influenzae), values first:

MIC (Haemophilus influenzae) [µg/mL] | IC50 (DNA gyrase) [nM] | MIC (Staphylococcus aureus [1]) [µg/mL] | MIC (Streptococcus pyogenes) [µg/mL] | solubility kinetic at 24 h [2] [µg/mL] | CLint scaled at 10 µM [3] [mL/min/kg] | MIC (Enterococcus faecalis) [µg/mL] | Cmax [6] [ng/mL] | AUC [7] [ng·h/mL] | clearance [8] [mL/min/kg] | bioavailability [9] [%] | IC50 [10] [µg/mL] | clearance [11] [mL/min/kg] | Cmax [12] [ng/mL] | AUC [13] [ng·h/mL] | bioavailability [14] [%] | SMILES | Activity (Staphylococcus aureus [4]) | fraction unbound [5] | IC50 (Topoisomerase IV) [nM]
8 (≈ 15.5 µM) | 38.6 | 0.5 (≈ 0.966 µM) | 0.12 (≈ 0.232 µM) | > 800 | < 5.8 | 0.03 (≈ 0.058 µM) |  |  |  |  |  |  |  |  |  | CCNC(=O)Nc1nc2cc(-c3cnc(N4CCC(C)(C(=O)O)CC4)cn3)cc(-c3ccccn3)c2s1 |  |  | 
8 (≈ 15 µM) | 11.3 | 0.12 (≈ 0.226 µM) | 0.12 (≈ 0.226 µM) | > 800 | < 5.8 |  |  |  |  |  |  |  |  |  |  | CCNC(=O)Nc1nc2cc(-c3cnc(N4CCCC(C)(C(=O)O)CC4)nc3)cc(-c3ccccn3)c2s1 (stereo not drawn) |  |  | 
4 (≈ 7.94 µM) | 79.4 | 2 (≈ 3.97 µM) | 0.5 (≈ 0.993 µM) | > 800 |  |  |  |  |  |  |  |  |  |  |  | CCNC(=O)Nc1nc2cc(-c3cnc(N4CCC(C)(C(=O)O)C4)nc3)cc(-c3ccccn3)c2s1 (stereo not drawn) |  |  | 
4 (≈ 7.74 µM) | 29 | 1 (≈ 1.94 µM) | 0.06 (≈ 0.116 µM) | > 800 |  | 0.06 (≈ 0.116 µM) |  |  |  |  |  |  |  |  |  | CCNC(=O)Nc1nc2cc(-c3cncc(N4CCC(C)(C(=O)O)CC4)c3)cc(-c3ccccn3)c2s1 |  |  | 
4 (≈ 7.52 µM) | 22.6 | 0.06 (≈ 0.113 µM) | 0.06 (≈ 0.113 µM) | > 800 | < 5.8 | 0.015 (≈ 0.0282 µM) | 6100 | 14300 | 3.5 | 87 |  | 1.5 | 3500 | 27700 | 80 | CCNC(=O)Nc1nc2cc(-c3cnc(N4CCC(CC)(C(=O)O)CC4)nc3)cc(-c3ccccn3)c2s1 |  |  | 
2 (≈ 3.87 µM) | 23.2 | 0.12 (≈ 0.232 µM) | 0.12 (≈ 0.232 µM) | > 800 | < 5.8 | 0.03 (≈ 0.0581 µM) | 1700 | 7600 | 6.5 | 33 |  | 7.6 | 600 | 6600 | 31 | CCNC(=O)Nc1nc2cc(-c3ccc(N4CCC(C)(C(=O)O)CC4)nc3)cc(-c3ccccn3)c2s1 |  |  | 
1 (≈ 1.99 µM) | 9.93 | 0.5 (≈ 0.993 µM) | 0.06 (≈ 0.119 µM) | > 800 |  | 0.25 (≈ 0.496 µM) |  |  |  |  |  |  |  |  |  | CCNC(=O)Nc1nc2cc(-c3cnc(N4CCCC4(C)C(=O)O)nc3)cc(-c3ccccn3)c2s1 (stereo not drawn) |  |  | 
